Results published in ChEMBL document CHEMBL5365545, “Synthesis and Optimization of 1-Substituted Imidazo[4,5-c]quinoline TLR7 Agonists” (ACS Med Chem Lett, 2023).
Calls of active or inactive are those of the source. The calls are words filed in the database; no cut-off is given here.

Columns and labels:
[1] = Apparent permeability of the compound at 200 uM incubated for 5 hrs by PAMPA assay; assay type: ADME
In short: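 PAMPA using an artificial lipid/oil/lipid trilayer membrane separating donor and acceptor wells. Compound was quantified by absorbance at 280 nm, or at 320 nm for some compounds. Runs were in triplicate, and the reported values are averages of three experiments.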

[2] = molecular target: T1, Toll-like receptor 8 (Homo sapiens) (UniProt Q9NR97); assay: Agonist activity at TLR8 in GM-CSF induced human MDM cells assessed as increase in TNFalpha release at 80 to 2000 nM measured after 6 hrs; assay type: cell-based; details: filed as agonist, dose 80-2000 nM
T1 sequence (whole entry): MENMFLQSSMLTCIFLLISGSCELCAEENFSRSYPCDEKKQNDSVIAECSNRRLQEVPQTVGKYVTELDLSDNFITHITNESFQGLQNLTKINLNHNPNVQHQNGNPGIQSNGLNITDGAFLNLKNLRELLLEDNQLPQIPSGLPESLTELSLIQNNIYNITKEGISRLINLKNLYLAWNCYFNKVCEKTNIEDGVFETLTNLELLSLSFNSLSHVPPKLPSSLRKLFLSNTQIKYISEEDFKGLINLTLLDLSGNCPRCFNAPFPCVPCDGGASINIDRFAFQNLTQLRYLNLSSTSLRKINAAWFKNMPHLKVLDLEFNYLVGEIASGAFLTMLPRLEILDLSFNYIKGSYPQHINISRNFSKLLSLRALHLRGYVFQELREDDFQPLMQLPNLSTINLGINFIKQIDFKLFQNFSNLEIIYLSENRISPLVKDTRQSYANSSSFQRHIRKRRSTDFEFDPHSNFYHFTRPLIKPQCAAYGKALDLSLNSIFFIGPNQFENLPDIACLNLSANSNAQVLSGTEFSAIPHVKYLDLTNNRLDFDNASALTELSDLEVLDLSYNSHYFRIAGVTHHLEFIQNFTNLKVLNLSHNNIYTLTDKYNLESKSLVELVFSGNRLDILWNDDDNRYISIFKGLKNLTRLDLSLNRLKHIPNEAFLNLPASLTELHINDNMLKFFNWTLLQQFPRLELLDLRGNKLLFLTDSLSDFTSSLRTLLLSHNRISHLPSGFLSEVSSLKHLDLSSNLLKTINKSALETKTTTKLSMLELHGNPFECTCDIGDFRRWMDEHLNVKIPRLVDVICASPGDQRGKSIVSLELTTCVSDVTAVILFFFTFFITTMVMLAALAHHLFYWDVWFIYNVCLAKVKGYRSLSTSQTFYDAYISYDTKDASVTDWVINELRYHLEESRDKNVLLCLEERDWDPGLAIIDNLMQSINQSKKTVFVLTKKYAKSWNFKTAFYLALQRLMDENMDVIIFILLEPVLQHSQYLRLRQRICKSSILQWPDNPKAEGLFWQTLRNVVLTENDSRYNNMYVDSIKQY

[3] = molecular target: T1, Toll-like receptor 8 (Homo sapiens); assay: Agonist activity at TLR8 in GM-CSF induced human MDM cells assessed as increase in IL-6 release at 80 to 2000 nM measured after 6 hrs; assay type: cell-based; details: filed as agonist, dose 80-2000 nM
[4] = molecular target: T2, Toll-like receptor 7 (Homo sapiens, UniProt Q9NYK1); assay: Agonist activity at TLR7 in human Ramos-blue cells assessed as increase in NFkappaB activation incubated for 72 hrs by quanti-blue/SEAP reporter gene based assay; assay type: cell-based
T2 sequence (Q9NYK1 whole entry): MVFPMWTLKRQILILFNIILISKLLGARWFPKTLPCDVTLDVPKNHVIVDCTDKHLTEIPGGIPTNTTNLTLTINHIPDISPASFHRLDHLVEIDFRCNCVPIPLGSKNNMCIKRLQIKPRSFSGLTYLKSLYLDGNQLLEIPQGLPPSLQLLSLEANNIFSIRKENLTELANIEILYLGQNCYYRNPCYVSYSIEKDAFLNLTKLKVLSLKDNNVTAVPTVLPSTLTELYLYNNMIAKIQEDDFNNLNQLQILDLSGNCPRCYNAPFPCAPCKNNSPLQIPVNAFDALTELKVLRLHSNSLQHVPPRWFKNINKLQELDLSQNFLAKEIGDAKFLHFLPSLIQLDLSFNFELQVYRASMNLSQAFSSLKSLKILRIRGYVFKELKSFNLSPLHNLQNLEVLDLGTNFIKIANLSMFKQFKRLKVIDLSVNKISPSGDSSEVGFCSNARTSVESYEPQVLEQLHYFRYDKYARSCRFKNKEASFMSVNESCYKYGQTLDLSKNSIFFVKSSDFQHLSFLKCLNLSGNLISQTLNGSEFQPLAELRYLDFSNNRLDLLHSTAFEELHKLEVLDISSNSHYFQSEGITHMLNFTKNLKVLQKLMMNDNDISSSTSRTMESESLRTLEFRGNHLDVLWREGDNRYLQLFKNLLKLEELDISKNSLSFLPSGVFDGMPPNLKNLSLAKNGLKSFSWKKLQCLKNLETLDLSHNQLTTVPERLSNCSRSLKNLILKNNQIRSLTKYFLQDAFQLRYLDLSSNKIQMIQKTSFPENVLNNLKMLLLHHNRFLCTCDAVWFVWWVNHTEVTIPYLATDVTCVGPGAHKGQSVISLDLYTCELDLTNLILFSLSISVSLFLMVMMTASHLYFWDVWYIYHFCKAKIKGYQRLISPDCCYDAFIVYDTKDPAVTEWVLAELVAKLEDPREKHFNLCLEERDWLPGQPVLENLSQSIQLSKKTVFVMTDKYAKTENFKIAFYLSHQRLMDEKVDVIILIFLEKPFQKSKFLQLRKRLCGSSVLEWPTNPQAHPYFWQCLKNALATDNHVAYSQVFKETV

Structure (SMILES)	Papp at 5 h, 200 µM [1] [×10⁻⁶ cm/s]	other results
CCCCc1nc2c(N)nc3ccccc3c2n1Cc1ccc(NC(=O)CCCCCN)cc1	0.436	–
CCCN(CCC)C(=O)C1=Cc2ccc(-c3ccc(C(=O)N4CCCC4)cc3)cc2N=C(N)C1	–	Activity [2]: Active; Activity [3]: Active
CCCCc1nc2c(N)nc3ccccc3c2n1Cc1ccc(OC)cc1	4.01	EC50 [4]: 232 nM
CCCCC(=O)Nc1ccc(Cn2c(CCCC)nc3c(N)nc4ccccc4c32)cc1	1.59	–
CCCCc1nc2c(N)nc3ccccc3c2n1Cc1ccc(NC(=O)CCCCCNC(=O)OC(C)(C)C)cc1	1.91	–
CCCCc1nc2c(N)nc3ccccc3c2n1Cc1ccc(NC(=O)CCCCNC(=O)OC(C)(C)C)cc1	1.95	–
CCCCc1nc2c(N)nc3ccccc3c2n1Cc1ccc(O)cc1	3.06	–
CCCCc1nc2c(N)nc3ccccc3c2n1Cc1cccc(O)c1	0.98	–
CCCCc1nc2c(N)nc3ccccc3c2n1Cc1ccc(NC(=O)CCN)cc1	0.131	–
CCCCc1nc2c(N)nc3ccccc3c2n1Cc1cccc(NC(=O)OC(C)(C)C)c1	1.24	–
CCOCc1nc2c(N)nc3ccccc3c2n1CC(C)(C)O [RESIQUIMOD]	5.3	–
CCCCc1nc2c(N)nc3ccccc3c2n1Cc1ccc(N)cc1	8.51	EC50 [4]: 69 nM
CCCCc1nc2c(N)nc3ccccc3c2n1Cc1ccc(NC(=O)CCCN)cc1	0.159	–
CCCCc1nc2c(N)nc3ccccc3c2n1Cc1cccc(N)c1	5.26	–
CCCCOC(=O)Cc1ccc(Cn2c(CCCC)nc3c(N)nc4ccccc4c32)cc1	14.2	–
CCCCc1nc2c(N)nc3ccccc3c2n1Cc1ccc(NC(=O)CN)cc1	0.834	–
CCCCc1nc2c(N)nc3ccccc3c2n1Cc1ccc(NC(=O)OCC)cc1	8.78	–
CCCCc1nc2c(N)nc3ccccc3c2n1Cc1ccc(NC(=O)CCCCN)cc1	0.838	–
CCCCc1nc2c(N)nc3ccccc3c2n1Cc1ccc(NC(=O)CNC(=O)OC(C)(C)C)cc1	4.48	–
CCCCc1nc2c(N)nc3ccccc3c2n1Cc1ccc(NC(=O)CCNC(=O)OC(C)(C)C)cc1	0.434	–
CCCCc1nc2c(N)nc3ccccc3c2n1Cc1cccc(OC)c1	2.5	–
CCCCc1nc2c(N)nc3ccccc3c2n1Cc1ccc(NC(=O)CCCNC(=O)OC(C)(C)C)cc1	1.33	–
CCCCc1nc2c(N)nc3ccccc3c2n1Cc1ccc(NC(C)=O)cc1	3.45	–
CCCCc1nc2c(N)nc3ccccc3c2n1Cc1ccc(NC(=O)OC(C)C)cc1	5.12	–
